We go through 28 compounds from ChEMBL document CHEMBL1129953, “Heteroaromatic analogs of 1-[2-(diphenylmethoxy)ethyl]- and 1-[2-[bis(4-fluorophenyl)methoxy]ethyl]-4-(3-phenylpropyl)piperazines (GBR 12935 and GBR 12909) as high-affinity dopamine reuptake inhibitors” (J Med Chem, 1997).

Structures are written as SMILES.

Experiment [1] has as its target T1, Sodium-dependent dopamine transporter (Rattus norvegicus, UniProt P23977). Nature of the experiment: Reuptake inhibition at the dopamine transporter labeled with radioligand [3H]dopamine on synaptosomes obtained from rat caudate. It counts as functional, subcellular, Brain. The essentials: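 Rat caudate synaptosomes (10% sucrose homogenate, 1000g supernatant). [3H]DA at 5 nM final in Krebs-phosphate buffer pH 7.4 with ascorbic acid and 50 μM pargyline. Incubated 15 min at 25 °C. Nonspecific uptake defined with 1 μM GBR 12909. Filtered over GF/B filters and counted. IC50 reported.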

Experiment [2] concerns the target T2, Monoamine transporters; serotonin & dopamine (Rattus norvegicus) (UniProt P31652+P23977). In words: Ratio of reuptake inhibition of 5-HT with respect to DA. The experiment is classed as functional.
Experiment [3] concerns the target T1, Sodium-dependent dopamine transporter. Nature of the experiment: Binding affinity at the dopamine transporter using [125I]RTI-55 in rat caudate membranes. The experiment is classed as cell membranes. The method, boiled down: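 [125I]RTI-55 at 0.01 nM (SA 2200 Ci/mmol). […] Incubated in triplicate 18–24 h at 4 °C to equilibrium. Filtered over PEI-presoaked GF/B filters. Eight-point inhibition curves spanning 90% to 10% of control. IC50 reported.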

The target in experiment [4] is T2, Monoamine transporters; serotonin & dopamine (Rattus norvegicus). In words: Ratio of binding affinity on SERT with respect to DA. The experiment is classed as protein assay.
The target of experiment [5] is Sodium-dependent dopamine transporter (Rattus norvegicus) (UniProt P23977). Nature of the experiment: Ratio of reuptake inhibition on DA with respect to binding affinity of DA. The experiment is classed as functional.
The target of experiment [6] is T3, Sodium-dependent serotonin transporter (Rattus norvegicus, UniProt P31652). Nature of the experiment: Binding affinity at the serotonin transporter using [125I]RTI-55 in rat caudate membranes. It counts as cell membranes. The method, boiled down: (§1)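 Triplicate incubation 18–24 h at 4 °C, then filtration over PEI-presoaked GF/B filters. Eight-point inhibition curves (90–10% of control) give the IC50.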

Experiment [7] deals with T3, Sodium-dependent serotonin transporter. In words: Binding affinity was determined at the Serotonin transporter labeled with radioligand [125 I] RTI-55. The method, boiled down:
as §1

The target in experiment [8] is T1, Sodium-dependent dopamine transporter. In words: Binding affinity was determined at the dopamine transporter labeled with radioligand [125 I] RTI-55. The essentials: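 Incubated in triplicate 18–24 h at 4 °C to equilibrium. Filtered over PEI-presoaked GF/B filters. Eight-point inhibition curves spanning 90% to 10% of control. IC50 reported.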
For experiment [9] the target is unchanged. In words: Binding affinity was determined at the dopamine transporter labeled with radioligand [125 I] RTI-55 in nonstandard conditions. The method, boiled down: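 Run on rat caudate synaptosomes in Krebs-phosphate buffer with 1 mg/mL BSA. Drug preincubated 60 min at 25 °C, then 10 pM [125I]RTI-55 added for 20 min at 25 °C. Filtered over PEI-presoaked GF/B filters. Nonspecific binding defined with 1 μM GBR 12909. Mean ± SD of three independent experiments.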

Experiment [10] has the same target. In words: Reuptake inhibition was determined at the dopamine transporter labeled with radioligand [3H]dopamine in nonstandard conditions on brain membranes obtained from rat. It counts as functional, Membrane. The method, boiled down:
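Synaptosomes preincubated with drug 60 min at 25 °C in Krebs-phosphate buffer with 1 mg/mL BSA. 5 nM [3H]DA then added for 20 min at 25 °C. Nonspecific uptake defined with 1 μM GBR 12909. Stopped by filtration. Mean ± SD of three independent experiments.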

Sequence of Sodium-dependent dopamine transporter (Rattus norvegicus) (P23977 whole entry): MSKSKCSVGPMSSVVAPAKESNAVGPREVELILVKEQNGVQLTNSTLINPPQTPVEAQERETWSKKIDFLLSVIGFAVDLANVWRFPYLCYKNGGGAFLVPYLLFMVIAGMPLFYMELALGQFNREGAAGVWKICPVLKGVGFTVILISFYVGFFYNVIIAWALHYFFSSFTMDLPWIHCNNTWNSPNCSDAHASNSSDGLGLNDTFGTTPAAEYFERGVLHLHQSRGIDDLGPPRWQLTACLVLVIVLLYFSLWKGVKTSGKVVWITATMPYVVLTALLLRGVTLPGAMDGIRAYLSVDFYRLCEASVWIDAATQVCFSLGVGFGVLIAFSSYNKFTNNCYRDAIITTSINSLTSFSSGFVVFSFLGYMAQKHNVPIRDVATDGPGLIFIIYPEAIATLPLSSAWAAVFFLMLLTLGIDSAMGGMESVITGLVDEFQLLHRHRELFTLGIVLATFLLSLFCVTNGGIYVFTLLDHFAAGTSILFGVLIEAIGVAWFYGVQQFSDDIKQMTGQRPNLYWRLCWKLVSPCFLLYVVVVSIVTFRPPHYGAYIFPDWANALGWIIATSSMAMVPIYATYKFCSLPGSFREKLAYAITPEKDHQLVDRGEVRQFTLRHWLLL
T2 sequence (P23977 whole entry, looked up): as the sequence (P23977 whole entry) above
T2 sequence (P31652 whole entry, looked up): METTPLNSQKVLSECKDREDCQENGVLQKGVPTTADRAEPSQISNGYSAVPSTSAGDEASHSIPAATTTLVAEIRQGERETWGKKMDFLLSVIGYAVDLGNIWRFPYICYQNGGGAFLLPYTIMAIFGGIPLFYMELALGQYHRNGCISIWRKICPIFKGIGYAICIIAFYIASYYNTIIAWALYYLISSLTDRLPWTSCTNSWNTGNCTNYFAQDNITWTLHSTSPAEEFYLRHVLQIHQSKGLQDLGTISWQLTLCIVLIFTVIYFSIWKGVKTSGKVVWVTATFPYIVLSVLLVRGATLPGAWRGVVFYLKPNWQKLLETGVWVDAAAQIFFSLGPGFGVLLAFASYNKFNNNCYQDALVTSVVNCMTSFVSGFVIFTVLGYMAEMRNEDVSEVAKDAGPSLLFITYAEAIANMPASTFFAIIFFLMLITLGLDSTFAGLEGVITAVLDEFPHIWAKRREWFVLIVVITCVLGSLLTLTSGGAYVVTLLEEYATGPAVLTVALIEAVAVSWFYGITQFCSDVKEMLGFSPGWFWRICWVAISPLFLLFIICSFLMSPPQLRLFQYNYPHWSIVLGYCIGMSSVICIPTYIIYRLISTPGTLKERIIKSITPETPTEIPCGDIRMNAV
T1 sequence (P23977 whole entry): as the sequence (P23977 whole entry) above
T3 sequence (P31652 whole entry): as the sequence (P31652 whole entry, looked up) above

In general, IC50 refers to the point on the concentration scale where inhibition reaches its midpoint. Take `c1ccc(C(OCCN2CCN(Cc3cc4ccccc4s3)CC2)c2ccccc2)cc1`: the IC50 in [1] came to 19 nM; in experiment [3], 18 nM; in [6], 2420 nM. The Ratio stood at 184 in experiment [2], 131 in experiment [4] and 1.1 in experiment [5].
As to `c1ccc(C(OCCN2CCN(Cc3nc4ccccc4[nH]3)CC2)c2ccccc2)cc1`, the results for the IC50 in [1], in [3] and in experiment [6] were 37 nM, 46 nM and 1880 nM, respectively. The values for the Ratio in [2], in experiment [4] and in [5] were 110, 41 and 0.8, respectively.
In the case of `Fc1ccc(C(OCCN2CCN(CCCc3cccnc3)CC2)c2ccc(F)cc2)cc1`, the results for the IC50 in experiment [1], in experiment [7] and in experiment [8] were 20 nM, 2800 nM and 16 nM, respectively. Also, the results for the Ratio in experiment [2], in [4] and in [5] were 321, 175 and 1.3, respectively.
Regarding `Fc1ccc(C(OCCN2CCN(Cc3cc4ccccc4[nH]3)CC2)c2ccc(F)cc2)cc1`, the IC50 was 13 nM in experiment [1]; 2.94 nM in [9]; 1.86 nM in experiment [10]; 0.7 nM in [3]; 119 nM in [6]. In addition, the Ratio in [2] amounted to 39; in experiment [4], 163; in [5] it was 18.6.
Regarding `c1ccc(C(OCCN2CCN(Cc3cnc4ccccc4c3)CC2)c2ccccc2)cc1`, the IC50 amounted to 111 nM in experiment [1], 72 nM in experiment [3] and 1160 nM in [6]. The Ratio was 27 in experiment [2], 16 in experiment [4] and 1.5 in experiment [5].
Turning to `Fc1ccc(C(OCCN2CCN(Cc3ccc4ccccc4c3)CC2)c2ccc(F)cc2)cc1`, the IC50 in experiment [1] worked out at 30 nM; in [3], 8 nM; in experiment [6], 312 nM. Also, the Ratio in experiment [2] was 20; in [4], 39; in experiment [5] it was 3.8.
Take `Fc1ccc(C(OCCN2CCN(Cc3cc4ccccc4s3)CC2)c2ccc(F)cc2)cc1`: the figures for the IC50 in experiment [1], in experiment [3] and in [6] were 34 nM, 4.1 nM and 495 nM, respectively. Besides, the Ratio in experiment [2] was found to be 36; in experiment [4] it was 121; in [5] it was 8.3.
With `Fc1ccc(C(OCCN2CCN(CCCc3nc4ccccc4[nH]3)CC2)c2ccc(F)cc2)cc1`, the IC50 stood at 8.1 nM in experiment [1], 2.5 nM in experiment [3] and 28 nM in experiment [6]. For the same compound, the values for the Ratio in experiment [2], in experiment [4] and in [5] were 9, 11 and 3.2, respectively.
With `C(=C\c1cccs1)/CN1CCN(CCOC(c2ccccc2)c2ccccc2)CC1`, the IC50 in [1] came to 10 nM; in experiment [3], 6.4 nM; in [6], 1170 nM. For the same compound, the Ratio stood at 200 in experiment [2], 184 in experiment [4] and 1.6 in experiment [5].
Take `C(=C\c1ccco1)/CN1CCN(CCOC(c2ccccc2)c2ccccc2)CC1`: the IC50 in [1] turned out to be 9.6 nM; in experiment [3], 5 nM; in experiment [6], 1840 nM. Also, the Ratio was 281 in experiment [2], 367 in [4] and 1.9 in experiment [5].
As to `Fc1ccc(C(OCCN2CCN(CCCc3cccs3)CC2)c2ccc(F)cc2)cc1`, the results for the IC50 in [1], in [7] and in experiment [8] were 6.1 nM, 105 nM and 3.3 nM, respectively. Further, the Ratio in experiment [2] stood at 55; in experiment [4], 32; in experiment [5], 1.8.
`Fc1ccc(C(OCCN2CCN(Cc3cccc4ccccc34)CC2)c2ccc(F)cc2)cc1`: the IC50 was determined as 312 nM in experiment [1], 31 nM in experiment [3] and 243 nM in [6]. Also, the Ratio in [2] is less than 1; in experiment [4], 8; in experiment [5], 10.1.
Take `c1ccc(C(OCCN2CCN(CCCc3cccnc3)CC2)c2ccccc2)cc1`: the IC50 turned out to be 70 nM in experiment [1], 78 nM in experiment [3] and 2420 nM in experiment [6]. The Ratio turned out to be 53 in [2], 31 in experiment [4] and 0.9 in [5].
As for `c1ccc(C(OCCN2CCN(Cc3ccc4ccccc4n3)CC2)c2ccccc2)cc1`, the IC50 in experiment [1] is 192 nM; in experiment [3], 199 nM; in [6] it was 1990 nM. Further, the Ratio turned out to be 21 in experiment [2], 10 in experiment [4] and 1 in experiment [5].
Regarding `c1ccc(C(OCCN2CCN(CCCc3cccs3)CC2)c2ccccc2)cc1`, the IC50 came to 9.7 nM in [1], 5.2 nM in [3] and 842 nM in experiment [6]. Also, the Ratio in experiment [2] came to 205; in experiment [4], 162; in experiment [5], 1.9.
Consider `Fc1ccc(C(OCCN2CCN(C/C=C/c3cccnc3)CC2)c2ccc(F)cc2)cc1`, for which the IC50 in experiment [1] was found to be 14.5 nM; in experiment [7], 334 nM; in [8] it was 13.6 nM. Besides, the Ratio amounted to 46 in experiment [2], 25 in [4] and 1.1 in [5].
With `Fc1ccc(C(OCCN2CCN(CCCc3ccco3)CC2)c2ccc(F)cc2)cc1`, the IC50 in experiment [1] is 7.9 nM; in experiment [7], 204 nM; in experiment [8] it was 5.9 nM. For the same compound, the Ratio is 52 in experiment [2], 35 in [4] and 1.3 in experiment [5].
Turning to `c1ccc(C(OCCN2CCN(CCCc3ccco3)CC2)c2ccccc2)cc1`, the IC50 in experiment [1] turned out to be 8.5 nM; in [3], 6.5 nM; in [6], 1520 nM. The results for the Ratio in [2], in [4] and in experiment [5] were 300, 234 and 1.3, respectively.
Regarding `C(=C\c1cccnc1)/CN1CCN(CCOC(c2ccccc2)c2ccccc2)CC1`, the 50% inhibitory concentration (IC50) in [1] is 64 nM; in [3], 44 nM; in experiment [6], 2760 nM. Besides, the Ratio stood at 57 in experiment [2], 61 in experiment [4] and 1.5 in experiment [5].
Consider `c1ccc(C(OCCN2CCN(CCCc3nc4ccccc4[nH]3)CC2)c2ccccc2)cc1`, for which the IC50 was found to be 17 nM in [1], 23 nM in experiment [3] and 309 nM in [6]. In addition, the Ratio stood at 39 in experiment [2], 13 in experiment [4] and 0.7 in [5].
For the compound `Fc1ccc(C(OCCN2CCN(Cc3nc4ccccc4[nH]3)CC2)c2ccc(F)cc2)cc1`, the IC50 in experiment [1] was found to be 20 nM; in experiment [3], 15 nM; in experiment [6] it was 256 nM. Further, the Ratio in experiment [2] is 40; in experiment [4] it was 17; in [5], 1.3.
Take `c1ccc(C(OCCN2CCN(Cc3ccc4ncccc4c3)CC2)c2ccccc2)cc1`: the figures for the IC50 in experiment [1], in experiment [3] and in experiment [6] were 140 nM, 190 nM and 845 nM, respectively. In addition, the Ratio in experiment [2] was determined as 12; in experiment [4], 4; in [5] it was 0.7.
With `Fc1ccc(C(OCCN2CCN(Cc3cnc4ccccc4c3)CC2)c2ccc(F)cc2)cc1`, the IC50 in [1] stood at 74 nM; in experiment [3], 16 nM; in experiment [6] it was 485 nM. Further, the values for the Ratio in experiment [2], in experiment [4] and in [5] were 12, 30 and 4.6, respectively.
For `Fc1ccc(C(OCCN2CCN(C/C=C/c3cccs3)CC2)c2ccc(F)cc2)cc1`, the IC50 in [1] worked out at 13 nM; in experiment [7], 88 nM; in experiment [8], 2.2 nM. For the same compound, the Ratio was 29 in experiment [2], 40 in experiment [4] and 5.9 in [5].
Regarding `Fc1ccc(C(OCCN2CCN(C/C=C/c3ccco3)CC2)c2ccc(F)cc2)cc1`, the 50% inhibitory concentration (IC50) in experiment [1] was found to be 7.2 nM; in experiment [7] it was 109 nM. Also, the Ratio was found to be 61 in [2], 62 in experiment [4] and 4 in [5].
As to `Fc1ccc(C(OCCN2CCN(Cc3ccc4ncccc4c3)CC2)c2ccc(F)cc2)cc1`, the IC50 in [3] was found to be 62 nM; in experiment [6], 551 nM. Further, the Ratio in [4] worked out at 9; in experiment [5] it was 1.2.
As to `c1ccc(C(OCCN2CCN(Cc3cccc4ccccc34)CC2)c2ccccc2)cc1`, the IC50 in experiment [1] came out at 406 nM; in experiment [3], 114 nM; in experiment [6], 336 nM. The results for the Ratio in experiment [2], in experiment [4] and in [5] were less than 1, 3 and 3.6, respectively.
On to `Fc1ccc(C(OCCN2CCN(Cc3ccc4ccccc4n3)CC2)c2ccc(F)cc2)cc1`, for which the results for the IC50 in experiment [1], in experiment [3] and in experiment [6] were 106 nM, 56 nM and 51 nM, respectively. Also, the Ratio is 3 in [2], less than 1 in [4] and 1.9 in experiment [5].
